Structures are written as SMILES. Calls of active or inactive are those of the source. No cut-off for these calls is given here.

The test system of assay [1] is MKN-28. In words: Induction of apoptosis in human MKN28 cells assessed as viable cells at 2 uM after 48 hrs by annexin V-FITC/PI staining based flow cytometry (reference value: 100%). The following applies: MKN-28, 48 h, read-out: Activity. The format is functional. A digest of the protocol: (§1)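 MKN-28 cells (3 × 10^5/well) treated at 2, 6 and 8 μM for 48 h. Stained with annexin V-FITC and PI using a kit per the maker's protocol, then analysed by flow cytometry. Apoptotic populations quantified, early and late apoptosis counted separately. Data given as mean with SD; one-way ANOVA with Tukey's post hoc test.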

For assay [2], the system named is MKN-28. In words: Induction of apoptosis in human MKN28 cells assessed as viable cells at 6 uM after 48 hrs by annexin V-FITC/PI staining based flow cytometry (reference value: 100%). The assay is classed as functional. The following applies: MKN-28, 48 h, read-out: Activity. A digest of the protocol:
as §1
(In general: Flow cytometry measures light scatter and fluorescence of single cells or particles in a stream.)

In assay [3] the test system is MKN-28. In words: Induction of apoptosis in human MKN28 cells assessed as necrotic cells at 6 uM after 48 hrs by annexin V-FITC/PI staining based flow cytometry (reference value: 0%). The assay is classed as functional. In a few lines:
as §1

Assay [4] deals with MKN-28. In words: Induction of apoptosis in human MKN28 cells assessed as increase in early apoptotic cells after 48 hrs by annexin V-FITC/PI staining based flow cytometry. The format is functional, cell-based. In a few lines: as §1
The test system of assay [5] is MKN-28. In words: Induction of apoptosis in human MKN28 cells assessed as early apoptotic cells at 8 uM after 48 hrs by annexin V-FITC/PI staining based flow cytometry (reference value: 0.043%). The assay is classed as functional. A digest of the protocol: as §1
Assay [6] concerns MKN-28. In words: Induction of mitochondrial apoptosis in human MKN28 cells assessed as caspase 3 activation at 2 to 8 uM after 48 hrs by Western blot analysis. The format is functional, cell-based. A digest of the protocol: (§2)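 MKN-28 cells (1 × 10^6/dish) cultured with compound at 2, 6 and 8 μM for 48 h. Cells lysed for 30 min on ice in RIPA buffer with DTT, PMSF and phosphatase inhibitor, then spun at 14000g, 4 °C, 15 min. Protein measured by BCA. Blots probed for Bcl-2, Bax, Bad, cleaved and pro-caspase-3 and -9, with β-actin as loading control.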
(In general: Immunoblotting shows a protein as a band on a membrane.)

The test system of assay [7] is MKN-28. In words: Induction of apoptosis in human MKN28 cells assessed as late apoptotic cells at 8 uM after 48 hrs by annexin V-FITC/PI staining based flow cytometry (reference value: 0%). The format is functional. In a few lines:
as §1

In assay [8] the test system is MKN-28. In words: Induction of mitochondrial apoptosis in human MKN28 cells assessed as increase in bad expression level at 2 to 8 uM after 48 hrs by Western blot analysis. The assay is classed as functional, cell-based. A digest of the protocol:
as §2

A short description of assay [9]: Cytotoxicity against human A549 cells assessed as inhibition of cell proliferation after 48 hrs by MTT assay. The format is functional, cell-based. The note with it: A549, 48 h. In a few lines:
(§3)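 Cells grown in DMEM with 10% FBS, 100 U/mL penicillin, 100 μg/mL streptomycin, 37 °C, 5% CO2. Seeded 5 × 10^3 cells/well, 12 h, then exposed to compounds for 48 h. MTT (5 mg/mL stock) added for 4 h at 37 °C, formazan dissolved in DMSO, absorbance read at 570 nm. IC50 relative to untreated control. Triplicate, repeated twice; cis-platinum as positive control.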
(Tetrazolium dyes change colour on reduction, which living cells bring about.)

The nature of assay [10]: Cytotoxicity against human MKN28 cells assessed as inhibition of cell proliferation after 48 hrs by MTT assay. The format is functional, cell-based. The note with it: MKN-28, 48 h. In a few lines: as §3
Assay [11] relates to MKN-28. In words: Induction of apoptosis in human MKN28 cells assessed as viable cells at 8 uM after 48 hrs by annexin V-FITC/PI staining based flow cytometry (reference value: 100%). The assay is classed as functional. The following applies: MKN-28, 48 h, read-out: Activity. A digest of the protocol:
as §1

The test system of assay [12] is MKN-28. In words: Induction of apoptosis in human MKN28 cells assessed as early apoptotic cells at 6 uM after 48 hrs by annexin V-FITC/PI staining based flow cytometry (reference value: 0.043%). The format is functional. In a few lines: as §1
Assay [13] has as its system MKN-28. In words: Induction of apoptosis in human MKN28 cells assessed as increase in late apoptotic cells after 48 hrs by annexin V-FITC/PI staining based flow cytometry. The assay is classed as functional, cell-based. In a few lines:
as §1

Assay [14] has as its system MKN-28. In words: Induction of apoptosis in human MKN28 cells assessed as early apoptotic cells at 2 uM after 48 hrs by annexin V-FITC/PI staining based flow cytometry (reference value: 0.043%). The format is functional. In a few lines: as §1
Assay [15] is described as follows: Cytotoxicity against human MCF7 cells assessed as inhibition of cell proliferation after 48 hrs by MTT assay. The format is functional, cell-based. The note with it: MCF7, 48 h. A digest of the protocol:
as §3

Assay [16] relates to MKN-28. In words: Induction of mitochondrial apoptosis in human MKN28 cells assessed as caspase 9 activation at 2 to 8 uM after 48 hrs by Western blot analysis. The assay is classed as functional, cell-based. A digest of the protocol: as §2
Assay [17] deals with MKN-28. In words: Induction of mitochondrial apoptosis in human MKN28 cells assessed as increase in bax expression level at 2 to 8 uM after 48 hrs by Western blot analysis. The format is functional, cell-based. In a few lines: as §2
In assay [18] the test system is MKN-28. In words: Induction of mitochondrial apoptosis in human MKN28 cells assessed as decrease in bcl-2 expression level at 2 to 8 uM after 48 hrs by Western blot analysis. The format is functional, cell-based. In a few lines:
as §2

For assay [19], the system named is MKN-28. In words: Induction of apoptosis in human MKN28 cells assessed as necrotic cells at 2 uM after 48 hrs by annexin V-FITC/PI staining based flow cytometry (reference value: 0%). The format is functional. In a few lines: as §1
In assay [20] the test system is MKN-28. In words: Induction of apoptosis in human MKN28 cells assessed as late apoptotic cells at 2 uM after 48 hrs by annexin V-FITC/PI staining based flow cytometry (reference value: 0%). The assay is classed as functional. A digest of the protocol:
as §1

The test system of assay [21] is MKN-28. In words: Induction of apoptosis in human MKN28 cells assessed as necrotic cells at 8 uM after 48 hrs by annexin V-FITC/PI staining based flow cytometry (reference value: 0%). The assay is classed as functional. In a few lines:
as §1

The subject of assay [22] is MKN-28. In words: Induction of apoptosis in human MKN28 cells assessed as late apoptotic cells at 6 uM after 48 hrs by annexin V-FITC/PI staining based flow cytometry (reference value: 0%). The assay is classed as functional. A digest of the protocol:
as §1

For orientation: IC50 means the concentration at which inhibition is half-maximal. `CCO[C@@H]1O[C@@H](C=C(C)C)C[C@H]1[C@@H]1CC=C2[C@]3(C)[C@H](O)C[C@H]4C(C)(C)[C@H](O)CC[C@]4(C)[C@H]3CC[C@]21C`: in the assay on MKN-28 [1], the viability at 2 µM amounted to 93.2%. In the assay on MKN-28 [2], the viability at 6 µM stood at 78.9%. For the same compound, the Activity with MKN-28 [3] is 2.51%; in the assay with MKN-28 [4], “Dose-dependent effect”; in the assay on MKN-28 [5], 12.4%; in the assay with MKN-28 [7] it was 21%; in the assay on MKN-28 [12], 5.76%; in the assay with MKN-28 [13] it was “Dose-dependent effect”. In addition, the Activity in the assay on MKN-28 [14] is reported as 3.21%; in the assay with MKN-28 [19], 0.869%; in the assay with MKN-28 [20], 2.69%; with MKN-28 [21] it was 0.685%; with MKN-28 [22], 12.6%. In addition, the outcome in the assay with MKN-28 [6], with MKN-28 [8], in the assay on MKN-28 [16], in the assay with MKN-28 [17] and in the assay on MKN-28 [18] was Active. The half-inhibitory concentration (IC50) in assay [9] worked out at 5.6 µM; in assay [10], 2.5 µM; in assay [15], 9.1 µM. In addition, the viability at 8 µM in the assay on MKN-28 [11] came to 66%.

The values above are taken from ChEMBL document CHEMBL3867438, “Cytotoxic Tirucallane and Apotirucallane Triterpenoids from the Stems of Picrasma quassioides” (J Nat Prod, 2016).
